Results collected from several papers.
Protocols differ between the studies behind these lines.
Organism: Candida albicans
Read-out: microbial growth

SMILES | method | strain | time | setting | MIC
O=C1NN=C(N=Cc2ccccc2O)C1=NNn1c(-c2ccccc2)nc2ccccc2c1=O | broth dilution | – | – | – | 111 µM
CCOC(=O)c1nc2ccccc2c(=O)n1Cc1cn(-c2ccc(C)cc2)nn1 | broth dilution | ATCC90028 | – | – | 250 µg/mL
O=C(CCc1ccc(O)c(O)c1)NCCCCCCCC[P+](c1ccccc1)(c1ccccc1)c1ccccc1.[Br-] | broth dilution | ATCC90028 | 24 h | – | > 32 µg/mL
CC1=NN(CNc2c(O)c(S(=O)(=O)O)cc3ccccc23)C(=O)C1=NNn1c(-c2ccccc2)nc2ccccc2c1=O | broth dilution | – | – | – | 41.8 µM
OC(Cn1cncn1)(Cn1cncn1)c1ccc(F)cc1F | broth dilution | ATCC90028 | 24 h | – | 0.125 µg/mL
O=C1NN=C(N=Cc2ccc(O)cc2O)C1=NNn1c(-c2ccccc2)nc2ccccc2c1=O | broth dilution | – | – | – | 53.5 µM
N=C(N)N1CC=C(c2coc(C(=O)Nc3ccc(C4=CCN(C(=N)N)CC4)c(F)c3)c2)CC1 | broth dilution | – | 48 h | clinical isolate | 0.78 µg/mL
C[C@@H]1[C@H](O)[C@@H](C)/C=C/C=C/C=C/C=C/C=C/C=C/C=C/[C@H](O[C@@H]2O[C@H](C)[C@@H](O)[C@H](N)[C@@H]2O)C[C@@H]2O[C@](O)(C[C@@H](O)C[C@@H](O)[C@H](O)CC[C@@H](O)C[C@@H](O)CC(=O)O[C@H]1C)C[C@H](O)[C@H]2C(=O)O | – | ATCC90028 | – | – | 0.63 µg/mL
C=C1C(=O)O[C@@H](CCCCCCCCCCCCC)[C@@H]1C(=O)O | – | SC5314 | – | – | 64 µg/mL
OC(Cn1cncn1)(Cn1cncn1)c1ccc(F)cc1F | broth dilution | ATCC10231 | – | – | 1 µg/mL
CCc1nc(N)nc(N)c1C#CCc1cc(OC)ccc1OC | resazurin | – | – | – | 250 µM
CC(=O)NCN1N=C(C)C(=NNn2c(-c3ccccc3)nc3ccccc3c2=O)C1=O | broth dilution | – | – | – | 120 µM
O=C(CCCCCCCC[P+](c1ccccc1)(c1ccccc1)c1ccccc1)Nc1ccc(O)c(O)c1.[Br-] | broth dilution | ATCC90028 | 24 h | – | > 32 µg/mL
NOCC(=O)O | – | SC5314 | – | – | 1000 µg/mL
O=C(CCCCCCCCCC[P+](c1ccccc1)(c1ccccc1)c1ccccc1)Nc1cc(O)c(O)c(O)c1.[Br-] | broth dilution | ATCC90028 | 24 h | – | 8 µg/mL
CC1=NN(CNC(=O)c2ccccc2)C(=O)C1=NNn1c(-c2ccccc2)nc2ccccc2c1=O | broth dilution | – | – | – | 104 µM
